Laboratory results reported in ChEMBL document CHEMBL1126268, “Antimitotic agents. Chiral isomers of ethyl [5-amino-1,2-dihydro-3-(4-hydroxyphenyl)-2-methylpyrido[3,4-b]pyrazin-7 -yl]carbamate” (J Med Chem, 1992).

What was measured:
P388 [1] = experiment: The compound was tested in vivo for percent increase in life span against lymphocytic leukemia P388 in mice after intraperitoneal administration of 1 mg/kg dose; format: functional; details: Mus musculus, P388, ip
In short: (§1)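 Mice bearing lymphocytic leukemia P388. The reported value is the percent increase in life span at the highest nontoxic dose tested.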

L1210 [2] = experiment: The compound was tested in vitro for mitotic inhibition against proliferation of cultured lymphoid leukemia L1210 cells; format: functional, Mus musculus
In short: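 Cultured lymphoid leukemia L1210 cells exposed to agent for 12 h; mitotic index scored as cells in mitosis over total cells; value is the nanomolar concentration producing a mitotic index of 0.5.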

P388 [3] = experiment: The compound was tested in vivo for percent increase in life span against lymphocytic leukemia P388 in mice after intraperitoneal administration of 30 mg/kg dose; format: functional; details: Mus musculus, P388, ip; in short: as §1
L1210 [4] = experiment: The compound was tested in vitro for cytotoxicity against proliferation of cultured lymphoid leukemia L1210 cells; format: functional, cell-based; details: Mus musculus
In short: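 Cultured lymphoid leukemia L1210 cells exposed to agent for 48 h; value is the nanomolar concentration giving 50% of control growth.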

P388 [5] = experiment: The compound was tested in vivo for percent increase in life span against lymphocytic leukemia P388 in mice after intraperitoneal administration of 0.25 mg/kg dose; format: functional; details: Mus musculus, P388, ip; in short: as §1
P388 [6] = experiment: The compound was tested in vivo for percent increase in life span against lymphocytic leukemia P388 in mice after intraperitoneal administration of 0.22 mg/kg dose; format: functional; details: Mus musculus, P388, ip; in short: as §1
P388 [7] = experiment: The compound was tested in vivo for percent increase in life span against lymphocytic leukemia P388 in mice after intraperitoneal administration of 25 mg/kg dose; format: functional; details: Mus musculus, P388, ip; in short: as §1
P388 [8] = experiment: The compound was tested in vivo for percent increase in life span against lymphocytic leukemia P388 in mice after intraperitoneal administration of 0.5 mg/kg dose; format: functional; details: Mus musculus, P388, ip; in short: as §1

Row | Compound | ILS at 1 mg/kg (P388 [1]) [%] | MI0.5 (L1210 [2]) [nM] | IC50 (L1210 [4]) [nM] | also measured
1 | CCOC(=O)Nc1cc2c(c(N)n1)N=C(c1ccc(OC)cc1)C(C)N2 (stereo not given) | 69 | 0.42 | – | –
2 | CCOC(=O)Nc1cc2c(c(N)n1)N=C(c1ccccc1)[C@@H](C)N2 | – | 27 | – | ILS at 30 mg/kg (P388 [3]): 88%
3 | CCOC(=O)Nc1cc2c(c(N)n1)N=C(c1ccc(OC(=O)NCCCl)cc1)C(C)N2 (stereo not given) | 90 | – | 0.043 | –
4 | CCCCNC(=O)Oc1ccc(C2=Nc3c(cc(NC(=O)OCC)nc3N)NC2C)cc1 (stereo not given) | – | – | 0.47 | ILS at 0.25 mg/kg (P388 [5]): 120%
5 | CCOC(=O)Nc1cc2c(c(NC(=O)NCCCl)n1)N=C(c1ccc(OC(=O)NCCCl)cc1)C(C)N2 (stereo not given) | – | – | 570 | –
6 | CCOC(=O)Nc1cc2c(c(N)n1)N=C(c1ccc(O)cc1)[C@H](C)N2 | – | 0.3 | 0.18 | ILS at 0.22 mg/kg (P388 [6]): 58%
7 | CCOC(=O)Nc1cc2c(c(N)n1)N=C(c1ccc(O)cc1)[C@@H](C)N2 | – | – | 32 | ILS at 25 mg/kg (P388 [7]): 77%
8 | CCOC(=O)Nc1cc2c(c(N)n1)N=C(c1ccc(OCc3ccccc3)cc1)C(C)N2 (stereo not given) | 120 | 30 | 7 | –
9 | CCOC(=O)Nc1cc2c(c(N)n1)N=C(c1ccc(O)cc1)C(C)N2 (racemic) | – | 0.47 | 0.22 | ILS at 0.5 mg/kg (P388 [8]): 55%
10 | CCOC(=O)Nc1cc2c(c(N)n1)N=C(c1ccccc1)C(C)N2 (racemic) | 71 | 0.58 | – | –
11 | CCOC(=O)Nc1cc2c(c(N)n1)N=C(c1ccccc1)[C@H](C)N2 [MIVOBULIN] | – | 0.14 | 0.09 | ILS at 0.5 mg/kg (P388 [8]): 64%
